Assay results reported in ChEMBL document CHEMBL4251710, “Antibacterial Muraymycins from Mutant Strains of Streptomyces sp. NRRL 30471” (J Nat Prod, 2018).
In brackets after ≈: the same amount, converted by molar mass.

Assays:
Escherichia coli [1] = assay: Antimicrobial activity against Escherichia coli BL21(DE3) after 16 hrs by resazurin dye based assay; assay type: functional
Outline: (§1)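 Overnight cultures (16 h, 37 °C) were diluted 1000-fold, grown to OD600 0.4, then diluted 1000-fold again. Cells were exposed to serially diluted compound from a top final concentration of 256 or 32 μg/mL, against a 1% DMSO or water control. Plates were incubated 16 h at 37 °C, read at OD600 normalised to control, then given resazurin for 3 h. The MIC was the lowest concentration inhibiting growth.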

[2] = target: T1, Phospho-N-acetylmuramoyl-pentapeptide-transferase (Aquifex aeolicus (strain VF5), UniProt O66465); assay: Inhibition of Aquifex aeolicus MraY expressed in Escherichia coli C41(DE3) using Park's nucleotide as substrate pretreated for 30 mins followed by substrate addition measured up to 2 mins by fluorescence assay
T1 sequence (O66465 whole entry): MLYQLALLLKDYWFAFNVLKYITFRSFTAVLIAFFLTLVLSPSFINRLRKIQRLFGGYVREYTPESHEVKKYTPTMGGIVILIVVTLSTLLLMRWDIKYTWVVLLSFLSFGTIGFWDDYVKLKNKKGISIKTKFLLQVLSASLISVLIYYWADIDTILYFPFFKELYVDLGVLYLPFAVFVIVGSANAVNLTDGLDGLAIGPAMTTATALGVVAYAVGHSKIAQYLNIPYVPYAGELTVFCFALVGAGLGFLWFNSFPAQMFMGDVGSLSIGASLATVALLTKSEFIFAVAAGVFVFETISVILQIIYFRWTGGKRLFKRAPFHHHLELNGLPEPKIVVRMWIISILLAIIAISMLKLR
Outline: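 Purified His-MBP-tagged AaMraY was expressed in E. coli C41(DE3), extracted with DDM, purified on cobalt resin, protease-cleaved and gel-filtered in DM. The enzyme (1 μL at 0.1 mg/mL) was preincubated 30 min at room temperature with inhibitor, undecaprenyl phosphate, pH 7.5 Tris, KCl, MgCl2, 0.1% Triton X-100 and 0–5% DMSO. Dansylated Park's nucleotide was then added. Fluorescence (ex 355/em 520 nm) was followed, and the rate was taken from a linear fit over 0–2 min.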

Escherichia coli [3] = assay: Antimicrobial activity against tolC deficient Escherichia coli JW5503 after 16 hrs by resazurin dye based assay; assay type: functional; settings: JW5503, 16 h; outline: as §1
Staphylococcus aureus [4] = assay: Antimicrobial activity against Staphylococcus aureus subsp. aureus str. Newman after 16 hrs by resazurin dye based assay; assay type: functional; outline: as §1
[5] = target: T2, Phospho-N-acetylmuramoyl-pentapeptide-transferase (Staphylococcus aureus, UniProt P0C1R8); assay: Inhibition of Staphylococcus aureus MraY expressed in Escherichia coli membrane using Park's nucleotide as substrate pretreated for 30 mins followed by substrate addition measured up to 2 mins by fluorescence assay; assay type: cell membranes
T2 sequence (P0C1R8 whole entry): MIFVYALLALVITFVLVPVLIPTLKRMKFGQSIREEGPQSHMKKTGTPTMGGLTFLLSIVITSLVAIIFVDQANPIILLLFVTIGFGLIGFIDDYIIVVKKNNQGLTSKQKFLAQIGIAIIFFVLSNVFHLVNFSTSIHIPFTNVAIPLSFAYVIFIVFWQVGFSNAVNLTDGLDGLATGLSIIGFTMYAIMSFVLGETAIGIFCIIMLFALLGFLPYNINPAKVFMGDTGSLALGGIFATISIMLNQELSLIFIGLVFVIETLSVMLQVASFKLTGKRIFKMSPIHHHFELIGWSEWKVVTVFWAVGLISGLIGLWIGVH

Escherichia coli [6] = assay: Antimicrobial activity against Escherichia coli harboring imp mutant; assay type: functional
Staphylococcus aureus [7] = assay: Antimicrobial activity against Staphylococcus aureus infected in mouse; assay type: functional

| Structure (SMILES) | MIC (Escherichia coli [1]) [µg/mL] | IC50 [2] [pM] | MIC (Escherichia coli [3]) [µg/mL] | MIC (Staphylococcus aureus [4]) [µg/mL] | IC50 [5] [pM] | MIC (Escherichia coli [6]) [µg/mL] | ED50 (Staphylococcus aureus [7]) [mg/kg] |
| --- | --- | --- | --- | --- | --- | --- | --- |
| CO[C@H]1[C@H](O[C@H]([C@H]2O[C@@H](n3ccc(=O)[nH]c3=O)[C@H](O)[C@@H]2O)[C@H](NCCCNC(=O)[C@@H](NC(=O)[C@@H](NC(=O)N[C@H](C(=O)O)C(C)C)[C@@H]2CCNC(=N)N2)[C@@H](OC(=O)CCCCCCCCCCC(C)C)C(C)C)C(=O)O)O[C@H](CN)[C@H]1O | 32 (≈ 27.7 µM) | 320 | 2 (≈ 1.73 µM) | 6 (≈ 5.19 µM) | 22.1 | – | – |
| CO[C@H]1[C@H](O[C@H]([C@H]2O[C@@H](n3ccc(=O)[nH]c3=O)[C@H](O)[C@@H]2O)[C@H](NCCCNC(=O)[C@@H](NC(=O)[C@@H](NC(=O)N[C@H](C(=O)O)C(C)C)[C@@H]2CCNC(=N)N2)[C@@H](OC(=O)CCCCCCCCCCCCC(C)C)C(C)C)C(=O)O)O[C@H](CN)[C@H]1O | 64 (≈ 54 µM) | – | 4 (≈ 3.38 µM) | 2 (≈ 1.69 µM) | 4 | – | – |
| CO[C@H]1[C@H](O[C@H]([C@H]2O[C@@H](n3ccc(=O)[nH]c3=O)[C@H](O)[C@@H]2O)[C@H](NCCCNC(=O)[C@@H](NC(=O)[C@@H](NC(=O)N[C@H](C(=O)O)C(C)C)[C@@H]2CCNC(=N)N2)[C@@H](O)C(C)C)C(=O)O)O[C@H](CNC(C)=O)[C@H]1O | 256 (≈ 259 µM) | 1800 | 16 (≈ 16.2 µM) | > 32 | 93 | – | – |
| CO[C@H]1[C@H](O[C@H]([C@H]2O[C@@H](n3ccc(=O)[nH]c3=O)[C@H](O)[C@@H]2O)[C@H](NCCCNC(=O)[C@@H](NC(=O)[C@@H](NC(=O)N[C@H](C(=O)O)C(C)C)[C@@H]2CCNC(=N)N2)[C@@H](O)C(C)C)C(=O)O)O[C@H](CN)[C@H]1O | 8 (≈ 8.46 µM) | 350 | 1 (≈ 1.06 µM) | > 32 | 15.7 | – | – |
| CO[C@H]1[C@H](O[C@H]([C@H]2O[C@@H](n3ccc(=O)[nH]c3=O)[C@H](O)[C@@H]2O)[C@H](NCCCNC(=O)[C@@H](NC(=O)[C@@H](NC(=O)N[C@H](C(=O)O)C(C)C)[C@@H]2CCNC(=N)N2)[C@@H](OC(=O)CCCCCCCCCCCCN(O)C(=N)N)C(C)C)C(=O)O)O[C@H](CN)[C@H]1O | – | – | – | – | – | < 0.03 | 1.1 |
